From PubChem BioAssay
697 NFkB inh: lowers PMA/ionomycin-induced NF-kB signal in 697 B cells; 697 B-cell NF-kB luciferase reporter, 16 h; inhibition, % at 4 µM; 0.33% of 330,000 active; AID 435022; in the data active = inhibition above about 35%
TAG inh: reduces triacylglycerol accumulation in H9c2 cells. AID 651582. Nile Red lipid (TAG) fluorescence; cells loaded with 200 µM oleic acid. inhibition, % at 12.5 µM. 0.66% of 230,000 active;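 active = pattern-corrected inhibition of lipid staining of at least 50% with the nuclear-stain viability signal not falling by more than 50%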
Jurkat NFkB inh: inhibitors of the PMA/ionomycin-induced NF-kB reporter in Jurkat cells; PMA/ionomycin-induced NF-kB luciferase reporter, luminescence; inhibition, % at 4 µM; 0.53% of 330,000 active; AID 435003; in the data active = inhibition above about 50%
Lipid droplet: modulators of hepatic lipid droplet formation; 0.4% of 240,000 active; inhibition, % at 6.5 µM; AML12 mouse hepatocytes, oleate lipid droplets, BODIPY imaging;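 active = lipid droplet intensity inhibited by at least 50%, with more than 500 cells counted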
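Material – AML12 mouse liver cells · Also added – oleate loading, 100 µM · Compound dosing – 6.5 µM single-point dosing · Times – overnight treatment with compound plus oleate · Measured by – fluorescence imaging, 20x objective, two fields per well · Read-out – percent inhibition of filter-corrected integrated lipid droplet intensity per well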
iPSC survival up: enhancers of human iPSC single-cell survival. hiPSC single-cell survival, ATPlite luminescence; 100% = ROCK inhibitor wells, 0% = DMSO. survival enhancement, % at 20 µM. 0.044% of 360,000 active. AID 602274; in the data active = survival enhancement above about 18%;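 also: cells exposed to compounds for 16 hours before the ATP read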
Gli-Sufu antag: antagonists of Gli-Sufu signaling; inhibition, % at 5 µM; AID 588413; Sufu-KO-LIGHT fibroblasts, Gli luciferase reporter luminescence; 0.74% of 340,000 active;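 active = inhibition above about 55%, limit read from the data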
TAG conf: confirmation of triacylglycerol accumulation inhibitors; shares compounds with TAG inh; H9c2 lipid accumulation, Nile Red fluorescence; cells loaded with 200 µM oleic acid; inhibition, % at 12.5 µM; 71% of 990 active;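 active = mean inhibition across replicates of 40% or more; inactive = mean inhibition below 40%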
Hits are given with their value; i = inactive; nt = no result shown. The list is not random: actives were taken first. Their share in the collection is about 1.8%.

SMILES	697 NFkB inh	TAG inh	Jurkat NFkB inh	Lipid droplet	iPSC survival up	Gli-Sufu antag	TAG conf
CC(=O)OC12COC1CC(O)C1(C)C(=O)C(O)C3=C(C)C(O)CC(O)(C(OC(=O)c4ccccc4)C21)C3(C)C (stereo unspecified)	nt	65	nt	nt	i	i	85
COc1ccc(N=Nc2c(O)[nH]c(=S)[nH]c2=O)cc1	i	i	i	i	i	i	nt
COCCCn1c(N)c(C(=O)Nc2ccccc2)c2nc3ccccc3nc21	i	59	i	i	i	i	72
COc1cccc(N=Nc2c(O)[nH]c(=S)[nH]c2=O)c1	i	57	i	i	i	i	47
COc1cc2c(c(OC)c1OC)-c1ccc(O)cc1C(NC(C)=O)CC2 (stereo unspecified)	nt	52	nt	nt	i	i	58
Cc1ccc(-n2c(-c3cccs3)nc3ccccc3c2=O)cc1	i	i	i	nt	i	i	nt
O=C1NCN(c2ccccc2)C12CCN(C(c1ccccc1)c1nnnn1C1CCCC1)CC2 (stereo unspecified)	nt	nt	nt	nt	i	nt	nt
